Assay results collected from several papers.
Lines come from different studies, so protocols differ.
Organism: Plasmodium falciparum
Read-out: parasite growth

For Cc1ccc2c(c1C)NC(=O)[C@]21NN=C(c2ccccc2)S1, the IC50 was 960 nM (SYBR Green; blood stage).
CC1=C(C)C(c2ccc[nH]2)=NC1=Cc1ccc(CCCCCCCCCC(C)O)[nH]1 (stereo not shown) gave an IC50 of 1080 nM (D6; blood stage).
The IC50 of Clc1ccc2c(nc(N3CCNCC3)n2Cc2ccccc2)c1-c1ccccc1 is reported as 3650 nM (NF54; blood stage).
For Cc1cc(NCCc2ccccc2)nc(N=C(N)Nc2ccc(Cl)cc2)n1, the IC50 was 280 nM (SYBR Green; blood stage).
For O=C(Nc1ccc2c(c1)B(O)OC2)Nc1ccc(F)c(C(F)(F)F)c1, the IC50 was 3100 nM (NF54; blood stage).
Cc1cccc(C(=O)O)c1NC(=O)c1cccc(-c2ccccc2)c1 gave an IC50 of 665 nM (resazurin; NF54; 48 h, gametocyte).
The IC50 of O=C(O)c1cc(-c2ccc(Br)cc2)nc2ccc(Cl)cc12 is reported as 60000 nM (SYBR Green; blood stage).
For CC(=O)Nc1ccc(-c2ccc3ncc4c(c3c2)n(-c2cccc(C(F)(F)F)c2)c(=O)n4C)cn1, the IC50 was under 100 nM (resazurin; 3D7; gametocyte).
C#CCCCCCCCCCCCC(O)CC(O)CO (stereo not shown) gave an IC50 of 32.5 µg/mL (W2; drug-resistant strain, blood stage).
The IC50 of CN1CCN(C2CCN(c3nccc4[nH]c(-c5cccc(C#N)c5)nc34)CC2)CC1 is reported as under 100 nM (NF54; blood stage).
O=C(O)c1cc(F)ccc1NC(=O)c1ccccc1-c1ccccc1 has an IC50 of 674 nM (resazurin; NF54; 48 h, gametocyte).
The IC50 of CCc1ccc(C2=NC(=Cc3ccc(CCCCCCCCCC(C)O)[nH]3)C(OC)=C2)[nH]1 (stereo not shown) is reported as 17 nM (D6; blood stage).
The IC50 of CN1CCN(C2CCN(c3nccc4[nH]c(-c5ccc(F)c(C(F)(F)F)c5)nc34)CC2)CC1 is reported as under 100 nM (NF54; blood stage).
The IC50 of CCN(CC)CCCC(C)Nc1ccnc2cc(Cl)ccc12 (stereo not shown) is reported as 0.016 µg/mL (D6; 72 h, blood stage).
For O=C(O)/C=C/C=C/c1cccc(Oc2cc(Cl)cc(Cl)c2)c1, the IC50 was 54200 nM (SYBR Green; blood stage).
With c1ccc(Cn2c(N3CCNCC3)nc3cc(-c4cc[nH]n4)ccc32)cc1 the IC50 was over 10000 nM (NF54; blood stage).
CCN(CC)CCCC(C)Nc1ccnc2cc(Cl)ccc12 (stereo not shown) has an IC50 of 201 nM.
For C[C@@H]1CC[C@H]2[C@@H](C)C(=O)O[C@@H]3O[C@@]4(C)CC[C@@H]1[C@]32OO4, the IC50 was 0.0038 µg/mL (W2; 72 h, drug-resistant strain, blood stage).
Clc1ccc2c(nc(N3CCNCC3)n2Cc2ccccc2)c1Br has an IC50 of 71 nM (NF54; blood stage).
CCCCCCCCCCCCCC(O)CC(O)CO (stereo not shown) has an IC50 of 40.8 µg/mL (W2; drug-resistant strain, blood stage).
For O=C1C(O)=C([C@H]2CC[C@H](c3ccc(Cl)cc3)CC2)C(=O)c2ccccc21, the IC50 was 6.5 nM (3D7; 24 h, blood stage).
NCCCCNc1nc2cc(Cl)ccc2n1Cc1ccccc1 has an IC50 of 1340 nM (NF54; blood stage).
The IC50 of Cc1cccc(C(=O)O)c1NC(=O)c1ccccc1-c1ccccc1 is reported as over 10000 nM (resazurin; NF54; 48 h, gametocyte).
FC(F)(F)c1ccc(CNCCNc2nc3cc(Cl)ccc3n2Cc2ccccc2)cc1 gave an IC50 of 2780 nM (NF54; blood stage).
With CO[C@H]1/C=C/O[C@@]2(C)Oc3c(C)c(O)c4c(O)c(c(/C=N/N5CCN(C)CC5)c(O)c4c3C2=O)NC(=O)/C(C)=C\C=C[C@H](C)[C@H](O)[C@@H](C)[C@@H](O)[C@@H](C)[C@H](OC(C)=O)[C@@H]1C the IC50 was 7810 nM (SYBR Green; blood stage).
